Screening data from PubChem.
Most compounds without a hit are left out; they make up all but 1.7% or so of the library.
LMPTP inh: LMPTP phosphatase inhibitors, primary screen, biochemical, fluorescence intensity, uHTS. Low molecular weight phosphotyrosine protein phosphatase (Homo sapiens), P24666. recombinant LMPTP-A, OMFP fluorogenic substrate. inhibition, % at 20 µM. 360,000 compounds, 0.22% hits. AID 651560, 2012;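 active = compounds that cut the enzyme signal by at least half of the control window in the single-dose screen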
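Test system: LMPTP-A phosphatase enzyme; input: 0.625 nM LMPTP-A final; reagent: OMFP substrate, 400 µM final; compound dosing: 20 µM single dose, 3% DMSO; incubation: 50 min dark incubation at room temperature; measured by: endpoint fluorescence intensity from OMFP dephosphorylation; measure: % inhibition relative to no-enzyme and uninhibited control wells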
Scp-1 inhibitor: Scp-1 phosphatase inhibitors, primary screen, biochemical, colorimetric, uHTS. inhibition, % at 20 µM. Carboxy-terminal domain RNA polymerase II polypeptide A small phosphatase 1 (Homo …. Recombinant Scp1, phosphopeptide, malachite green phosphate absorbance. 340,000 compounds, 0.88% hits. AID 493091, 2011;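 active = inhibition above about 50% at 20 µM, limit read from the data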
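Test system: SCP-1 phosphatase catalytic domain, residues 76-261; measured by: colorimetric phosphate reagent with accelerator and stabiliser, absorbance at 630 nm; timing: enzyme reaction 45 min at room temperature, colour 5 min, stabilisation 30 min; also added: Phosphorylated 17-residue peptide substrate; compound dosing: one concentration, 20 µM, with 1.0% DMSO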
STEP inh: STEP phosphatase inhibitors, primary screen, biochemical, fluorescence intensity, uHTS; 360,000 compounds, 0.25% hits; Tyrosine-protein phosphatase non-receptor type 5 (Homo sapiens), P54829; recombinant STEP, OMFP fluorogenic substrate; inhibition, % at 20 µM;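 active = inhibition at 20 µM, scaled per plate between control wells, above about 37%, limit read from the data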
Target sequence (P54829 whole entry, looked up): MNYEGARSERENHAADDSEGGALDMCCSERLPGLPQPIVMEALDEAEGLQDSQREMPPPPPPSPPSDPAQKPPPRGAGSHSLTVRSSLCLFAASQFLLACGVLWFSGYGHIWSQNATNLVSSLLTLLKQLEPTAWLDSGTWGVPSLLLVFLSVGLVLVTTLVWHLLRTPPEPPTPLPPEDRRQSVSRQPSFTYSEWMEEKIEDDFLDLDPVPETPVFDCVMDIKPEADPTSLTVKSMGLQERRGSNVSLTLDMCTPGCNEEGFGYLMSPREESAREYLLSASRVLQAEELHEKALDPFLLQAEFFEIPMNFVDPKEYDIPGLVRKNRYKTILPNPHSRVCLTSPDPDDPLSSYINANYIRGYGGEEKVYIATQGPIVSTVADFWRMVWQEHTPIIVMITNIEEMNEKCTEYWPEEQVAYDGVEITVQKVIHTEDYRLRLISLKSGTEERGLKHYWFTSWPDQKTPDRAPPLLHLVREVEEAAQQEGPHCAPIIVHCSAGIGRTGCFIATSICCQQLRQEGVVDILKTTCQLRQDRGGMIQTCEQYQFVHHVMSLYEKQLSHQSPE
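System: STEP (striatal-enriched tyrosine phosphatase) enzyme, cell-free; medium: Bis-Tris pH 6.0 buffer with DTT, detergent; dosing: 20 µM, 1% DMSO; times: reaction 20 min, ambient temperature; detection: fluorescence, 480/540 nm; read-out basis: normalized % inhibition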
DNMT1 inh: human DNMT1 methyltransferase inhibitors, primary screen, biochemical, molecular beacon, fluorescence, HinP1I cleavage, uHTS; DNA (cytosine-5)-methyltransferase 1 (Homo sapiens), P26358; inhibition (reported as % activation of signal), % at 10 µM; 360,000 compounds, 0.83% hits; in the data active = inhibition above about 50%
SUMO1 PPI mod: modulators of SUMO1 protein-protein interactions, primary screen, biochemical, uHTS. AID 602429, 2012. Small ubiquitin-related modifier 1 (Homo sapiens), P63165. 360,000 compounds, 0.33% hits. SUMO1 binding to a labelled peptide, TR-FRET, 1 h. inhibition, % at 20 µM; in the data active = inhibition above about 37%
Target sequence (P63165 whole entry, looked up): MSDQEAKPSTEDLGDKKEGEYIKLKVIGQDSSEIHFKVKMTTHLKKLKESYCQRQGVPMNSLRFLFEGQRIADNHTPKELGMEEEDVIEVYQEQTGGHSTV
Scp1 confirm: Scp-1 phosphatase inhibitors, retest, confirmation, biochemical, colorimetric, single concentration. inhibition, % at 20 µM. recombinant SCP-1 catalytic domain, phosphate release, malachite green absorbance. 2,500 compounds, 61% hits. shares compounds with Scp-1 inhibitor. AID 540281, 2011
Scp-1 MG ctr: colorimetric readout interference by compounds, confirmation, artefact control for Scp-1 inhibitor project, biochemical, single concentration; 2,500 tested, under 10 active; apparent inhibition (interference), % at 20 µM; AID 540313, 2011; shares compounds with Scp-1 inhibitor; Colorimetric interference counterscreen, malachite green absorbance 630 nm;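 note: compounds added after enzyme reaction finished so only phosphate colour detection is probed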
Scp1 DSF: Scp-1 binding by thermal shift, confirmation, orthogonal assay for Scp-1 inhibitor project, biophysical, differential scanning fluorimetry | shares compounds with Scp-1 inhibitor | Recombinant SCP1, Sypro Orange thermal shift Tm | thermal shift relative to vanadate control, % at 40 µM | 1,500 compounds, 25% hits | AID 540329, 2011;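 active = substances whose mean melting-temperature shift, as a percentage of the reference inhibitor's shift, reaches about 5.3%, limit read from the data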
Numbers stand for hits.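 Rule for the calls, unless noted: active = inhibition of at least 30% at 20 µM; inactive = the rest.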

Screening CCOC(=O)/C(CCC[N+](C)(CC)CC)=N\O returned LMPTP inh inactive, Scp-1 inhibitor 99, STEP inh inactive, DNMT1 inh inactive, SUMO1 PPI mod inactive, Scp1 confirm inactive and Scp-1 MG ctr inactive.
`O=C(CC(=O)c1c(F)cccc1Cl)c1ccccc1O` gave LMPTP inh inactive, Scp-1 inhibitor inactive, STEP inh inactive, DNMT1 inh inactive and SUMO1 PPI mod inactive.
O=C(N/N=C/c1cn(-c2cccs2)nc1-c1ccccc1)c1ccccc1O was read as LMPTP inh inactive, Scp-1 inhibitor 71.6, STEP inh inactive, DNMT1 inh inactive, SUMO1 PPI mod inactive, Scp1 confirm inactive and Scp-1 MG ctr inactive.
`O=[N+]([O-])c1ccc(Cl)c(S(=O)(=O)Nc2cccc(S(=O)(=O)NC3=NCCC3)c2)c1` gave LMPTP inh inactive, Scp-1 inhibitor inactive, STEP inh inactive, DNMT1 inh inactive and SUMO1 PPI mod inactive.
For Cc1nnsc1-c1c(C(=O)N2CCOCC2)c(C)nn1-c1ccccc1 the results were LMPTP inh inactive, Scp-1 inhibitor inactive, STEP inh inactive, DNMT1 inh inactive and SUMO1 PPI mod inactive.
Screening CC(C)(C)OC(=O)NCCCCCc1cn(CC(=O)NCCCCCCCCCCC(=O)N2CCN(C(=O)OC(C)(C)C)CC2)nn1 returned LMPTP inh inactive, Scp-1 inhibitor 61, STEP inh inactive, DNMT1 inh inactive, SUMO1 PPI mod inactive, Scp1 confirm inactive and Scp-1 MG ctr inactive.
Screening CC(=O)OCC1=C(C(=O)O)N2C(=O)C(NC(=O)C(C)Cn3nc(C)c(Cl)c3C)C2SC1 (configuration not stated) returned LMPTP inh inactive, Scp-1 inhibitor 53, STEP inh inactive, DNMT1 inh inactive, SUMO1 PPI mod inactive, Scp1 confirm 67, Scp-1 MG ctr inactive and Scp1 DSF inactive.
`Cc1oc2c(C)c3oc(=O)c(CC(=O)N[C@@H](CCCNC(N)=O)C(=O)O)c(C)c3cc2c1C` gave LMPTP inh inactive, Scp-1 inhibitor 52, STEP inh inactive, DNMT1 inh inactive, SUMO1 PPI mod inactive, Scp1 confirm 43, Scp-1 MG ctr inactive and Scp1 DSF inactive.
For COc1ccc(-n2c(Cc3cccn3C)nnc2SCC(=O)NCc2ccc(F)cc2)cc1 the results were LMPTP inh inactive, Scp-1 inhibitor 90, STEP inh inactive, DNMT1 inh inactive, SUMO1 PPI mod inactive, Scp1 confirm inactive and Scp-1 MG ctr inactive.
`N#C/C(=C/c1ccccc1OCc1ccc(F)cc1)c1ccc(C(=O)O)cc1` gave LMPTP inh inactive, Scp-1 inhibitor 65, STEP inh inactive, DNMT1 inh inactive, SUMO1 PPI mod inactive, Scp1 confirm inactive and Scp-1 MG ctr inactive.
CC(=O)Nc1cccc(-c2ccnc3c2CC(C)(C(=O)Nc2cccnc2)O3)c1 (configuration not stated) was read as LMPTP inh inactive, STEP inh inactive, DNMT1 inh inactive and SUMO1 PPI mod inactive.
C=C(C)CNC(=O)CCc1nnc(C2(c3ccc(Cl)cc3)CCC2)o1 was read as LMPTP inh inactive, Scp-1 inhibitor inactive, STEP inh inactive, DNMT1 inh inactive and SUMO1 PPI mod inactive.
COc1ccc(C(C)=O)cc1CSc1nc2cc(C(=O)O)ccc2c(=O)n1Cc1ccccc1 was read as LMPTP inh inactive, Scp-1 inhibitor 51, STEP inh inactive, DNMT1 inh inactive, SUMO1 PPI mod inactive, Scp1 confirm inactive and Scp-1 MG ctr inactive.
`COc1ccc(-c2csc(NC(=O)C3CCN(c4ncnc5sc(C)c(C)c45)CC3)n2)cc1OC` gave LMPTP inh inactive, Scp-1 inhibitor inactive, STEP inh inactive, DNMT1 inh inactive and SUMO1 PPI mod inactive.
`COc1ccc([N+](=O)[O-])cc1NCc1c(F)cccc1F` gave LMPTP inh inactive, STEP inh inactive, DNMT1 inh inactive and SUMO1 PPI mod inactive.
For CC(=O)Nc1ccc(S(=O)(=O)NCCN2CCNC2=O)cc1Cl the results were LMPTP inh inactive, Scp-1 inhibitor inactive, STEP inh inactive, DNMT1 inh inactive, SUMO1 PPI mod inactive, Scp1 confirm inactive and Scp-1 MG ctr inactive.
Screening COc1ccc2c(c1)[N+](C)(C)C(C)(C)C=C2C returned LMPTP inh inactive, Scp-1 inhibitor 93, STEP inh inactive, DNMT1 inh inactive, SUMO1 PPI mod inactive, Scp1 confirm 86, Scp-1 MG ctr inactive and Scp1 DSF inactive.
CON=C(C(=O)NC1C(=O)N2C(C(=O)O)=C(CSc3nc(=O)c(=O)[nH]n3C)CSC12)c1csc(N)n1 (configuration not stated) was read as LMPTP inh inactive, Scp-1 inhibitor 64.6, STEP inh inactive, DNMT1 inh inactive, SUMO1 PPI mod inactive, Scp1 confirm 51.9, Scp-1 MG ctr inactive and Scp1 DSF inactive.
CN(CC1CCCO1)S(=O)(=O)c1ccc(C(=O)Nc2ccc3c(c2)OCO3)cc1 (configuration not stated) was read as LMPTP inh inactive, Scp-1 inhibitor inactive, STEP inh inactive, DNMT1 inh inactive and SUMO1 PPI mod inactive.
`Cc1ccc(S(=O)(=O)N2CCN(C(=O)c3ccccc3)CC2)cc1` gave LMPTP inh inactive, Scp-1 inhibitor inactive, STEP inh inactive, DNMT1 inh inactive and SUMO1 PPI mod inactive.
For O=C(NCC1CC1)c1csc(COCCO)n1 the results were LMPTP inh inactive, STEP inh inactive, DNMT1 inh inactive and SUMO1 PPI mod inactive.
`CCC(C)[C@H](NC(=O)[C@@H]1CSC2c3ccccc3C(=O)N21)C(=O)NCc1ccco1` (some centres not stated) gave LMPTP inh inactive, Scp-1 inhibitor inactive, STEP inh inactive, DNMT1 inh inactive and SUMO1 PPI mod inactive.
